From ChEMBL document CHEMBL4007505 (J Med Chem, 2017)
Calls of active or inactive are those of the source. No cut-off for these calls is given here.

Assays:
[1] = target: T1, Sodium-dependent dopamine transporter (Homo sapiens, UniProt Q01959); experiment: Enhancing of [3H]mazindol binding to recombinant human DAT expressed in HEK293 cell membranes preincubated for 10 mins followed by radioligand addition measured after 90 mins by micro beta scintillation counting analysis; parameters: concentration or dose not given beside the values
Method in brief: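 Membranes of HEK-293 cells stably expressing hDAT, hNET or hSERT. […] Compound preincubated 10 min at room temperature, then [125I]23 (40-80 pM final) or [3H]26 (1-3 nM for DAT and NET, 10-13 nM for SERT) added. Incubated 90 min at room temperature in the dark, then filtered. EC50 or Ki; mean ± SEM.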

Adenosine receptor A3 [2] = target: T2, Adenosine receptor A3 (Homo sapiens, UniProt P0DMS8); experiment: Displacement of [125I]N6-(4-amino-3-iodobenzyl)adenosine-5'-N-methyluronamide from human A3AR expressed in HEK293T cells pre-incubated for 10 mins before radioligand addition and measured 90 mins after radioligand addition by micro beta scintillation counting analysis relative to control; type: cell-based, HEK-293T
T2 sequence (P0DMS8 whole entry): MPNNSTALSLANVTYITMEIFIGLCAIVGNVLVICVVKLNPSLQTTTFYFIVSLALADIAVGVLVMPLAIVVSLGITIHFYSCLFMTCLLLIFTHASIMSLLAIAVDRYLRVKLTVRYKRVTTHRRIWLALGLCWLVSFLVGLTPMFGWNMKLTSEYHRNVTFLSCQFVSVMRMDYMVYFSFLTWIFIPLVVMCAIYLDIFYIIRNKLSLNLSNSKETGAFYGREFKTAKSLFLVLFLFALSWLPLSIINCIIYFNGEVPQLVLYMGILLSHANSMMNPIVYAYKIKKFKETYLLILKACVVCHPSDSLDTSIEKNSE

[3] = target: Sodium-dependent noradrenaline transporter (Homo sapiens, UniProt P23975); experiment: Enhancing of [3H]mazindol binding to recombinant human NET expressed in HEK293 cell membranes preincubated for 10 mins followed by radioligand addition measured after 90 mins by micro beta scintillation counting analysis
[4] = target: Sodium-dependent serotonin transporter (Homo sapiens, UniProt P31645); experiment: Enhancing of [125I]RTI-55 binding to recombinant human SERT expressed in HEK293 cell membranes preincubated for 10 mins followed by radioligand addition measured after 90 mins by micro beta scintillation counting analysis
Adenosine receptor A3 [5] = target: T3, Adenosine receptor A3 (Mus musculus, UniProt Q61618); experiment: Displacement of [125I]N6-(4-amino-3-iodobenzyl)adenosine-5'-N-methyluronamide from mouse A3AR expressed in HEK293T cells pre-incubated for 10 mins before radioligand addition and measured 90 mins after radioligand addition by micro beta scintillation counting analysis relative to control; type: cell-based
T3 sequence (Q61618 whole entry): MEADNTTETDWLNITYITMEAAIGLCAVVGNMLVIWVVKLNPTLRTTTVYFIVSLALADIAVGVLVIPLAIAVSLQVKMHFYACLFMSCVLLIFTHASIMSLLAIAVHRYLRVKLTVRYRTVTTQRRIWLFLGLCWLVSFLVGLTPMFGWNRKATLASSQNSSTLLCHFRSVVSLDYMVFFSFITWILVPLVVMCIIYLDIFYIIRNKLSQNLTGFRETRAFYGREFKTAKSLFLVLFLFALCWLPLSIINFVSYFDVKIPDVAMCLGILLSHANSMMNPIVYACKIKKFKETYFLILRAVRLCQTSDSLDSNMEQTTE

[6] = target: T4, 5-hydroxytryptamine receptor 2C (Homo sapiens, UniProt P28335); experiment: Displacement of [3H]Mesulergine from human 5-HT2C receptor
T4 sequence (P28335 whole entry): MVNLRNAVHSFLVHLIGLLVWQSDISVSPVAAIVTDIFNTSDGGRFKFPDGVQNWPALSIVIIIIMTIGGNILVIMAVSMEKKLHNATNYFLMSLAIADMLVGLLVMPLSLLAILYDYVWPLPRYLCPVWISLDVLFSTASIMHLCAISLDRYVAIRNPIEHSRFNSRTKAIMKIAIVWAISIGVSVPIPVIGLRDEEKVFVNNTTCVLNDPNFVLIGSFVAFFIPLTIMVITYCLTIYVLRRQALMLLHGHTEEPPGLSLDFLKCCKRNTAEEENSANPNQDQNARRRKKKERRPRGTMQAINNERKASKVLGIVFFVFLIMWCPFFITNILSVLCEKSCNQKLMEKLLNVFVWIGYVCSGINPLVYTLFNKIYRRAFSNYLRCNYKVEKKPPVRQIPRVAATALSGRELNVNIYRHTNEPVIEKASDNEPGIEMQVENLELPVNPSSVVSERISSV

[7] = target: T5, Alpha-2C adrenergic receptor (Homo sapiens, UniProt P18825); experiment: Displacement of [3H]Rauwolscine from human adrenergic alpha2C receptor
T5 sequence (P18825 whole entry): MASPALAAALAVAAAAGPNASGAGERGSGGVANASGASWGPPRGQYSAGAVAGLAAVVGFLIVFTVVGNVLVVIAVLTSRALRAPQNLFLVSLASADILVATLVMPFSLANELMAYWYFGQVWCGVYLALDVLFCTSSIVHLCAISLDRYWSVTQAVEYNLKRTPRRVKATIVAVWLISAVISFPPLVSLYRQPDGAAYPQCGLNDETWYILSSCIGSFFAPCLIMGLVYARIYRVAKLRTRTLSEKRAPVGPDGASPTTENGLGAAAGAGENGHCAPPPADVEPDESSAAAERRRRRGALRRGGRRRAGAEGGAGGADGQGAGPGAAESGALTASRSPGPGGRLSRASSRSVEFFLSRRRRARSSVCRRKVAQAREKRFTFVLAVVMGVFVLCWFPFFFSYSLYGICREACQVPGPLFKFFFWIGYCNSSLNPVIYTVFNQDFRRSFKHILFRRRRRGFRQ

[8] = target: T6, Alpha-1D adrenergic receptor (Homo sapiens, UniProt P25100); experiment: Displacement of [3H]Prazosin from human adrenergic alpha1D receptor
T6 sequence (P25100 whole entry): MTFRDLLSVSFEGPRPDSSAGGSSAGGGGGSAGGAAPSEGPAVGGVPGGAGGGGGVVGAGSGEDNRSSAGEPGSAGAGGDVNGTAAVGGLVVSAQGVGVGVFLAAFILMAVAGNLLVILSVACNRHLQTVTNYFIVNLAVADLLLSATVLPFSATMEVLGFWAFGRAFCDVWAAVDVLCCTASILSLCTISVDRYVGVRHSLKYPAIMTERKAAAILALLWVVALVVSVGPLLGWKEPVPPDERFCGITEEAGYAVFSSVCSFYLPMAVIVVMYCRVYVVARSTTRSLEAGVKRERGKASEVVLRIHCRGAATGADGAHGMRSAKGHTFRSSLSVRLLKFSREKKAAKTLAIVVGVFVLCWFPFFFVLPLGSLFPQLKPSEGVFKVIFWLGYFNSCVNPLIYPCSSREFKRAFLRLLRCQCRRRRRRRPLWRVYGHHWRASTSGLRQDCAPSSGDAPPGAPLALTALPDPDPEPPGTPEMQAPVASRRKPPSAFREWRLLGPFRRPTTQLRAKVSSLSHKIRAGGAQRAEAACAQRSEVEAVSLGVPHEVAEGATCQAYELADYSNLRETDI

[9] = target: T1, Sodium-dependent dopamine transporter; experiment: Inhibition of recombinant human DAT expressed in HEK293 cell […] as reduction in [3H]-DA uptake incubated for 22 mins by micro beta scintillation counting analysis

T1 sequence (Q01959 whole entry): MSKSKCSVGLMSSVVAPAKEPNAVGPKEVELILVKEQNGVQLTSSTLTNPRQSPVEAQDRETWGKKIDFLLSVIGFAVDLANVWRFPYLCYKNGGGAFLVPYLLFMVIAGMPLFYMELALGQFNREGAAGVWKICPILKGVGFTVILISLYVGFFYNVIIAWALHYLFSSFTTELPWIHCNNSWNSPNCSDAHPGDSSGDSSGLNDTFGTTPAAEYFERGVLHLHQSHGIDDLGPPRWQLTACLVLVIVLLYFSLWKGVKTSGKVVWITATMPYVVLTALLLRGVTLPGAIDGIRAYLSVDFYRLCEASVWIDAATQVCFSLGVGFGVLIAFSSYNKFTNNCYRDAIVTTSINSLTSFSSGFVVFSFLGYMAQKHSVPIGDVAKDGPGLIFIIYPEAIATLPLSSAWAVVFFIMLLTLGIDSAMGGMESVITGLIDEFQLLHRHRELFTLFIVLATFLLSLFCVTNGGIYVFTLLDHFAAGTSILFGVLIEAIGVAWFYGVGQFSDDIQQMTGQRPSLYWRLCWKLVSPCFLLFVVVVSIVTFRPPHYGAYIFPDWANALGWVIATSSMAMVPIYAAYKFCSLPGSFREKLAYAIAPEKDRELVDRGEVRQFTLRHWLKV
Chain of Sodium-dependent noradrenaline transporter (P23975 whole entry): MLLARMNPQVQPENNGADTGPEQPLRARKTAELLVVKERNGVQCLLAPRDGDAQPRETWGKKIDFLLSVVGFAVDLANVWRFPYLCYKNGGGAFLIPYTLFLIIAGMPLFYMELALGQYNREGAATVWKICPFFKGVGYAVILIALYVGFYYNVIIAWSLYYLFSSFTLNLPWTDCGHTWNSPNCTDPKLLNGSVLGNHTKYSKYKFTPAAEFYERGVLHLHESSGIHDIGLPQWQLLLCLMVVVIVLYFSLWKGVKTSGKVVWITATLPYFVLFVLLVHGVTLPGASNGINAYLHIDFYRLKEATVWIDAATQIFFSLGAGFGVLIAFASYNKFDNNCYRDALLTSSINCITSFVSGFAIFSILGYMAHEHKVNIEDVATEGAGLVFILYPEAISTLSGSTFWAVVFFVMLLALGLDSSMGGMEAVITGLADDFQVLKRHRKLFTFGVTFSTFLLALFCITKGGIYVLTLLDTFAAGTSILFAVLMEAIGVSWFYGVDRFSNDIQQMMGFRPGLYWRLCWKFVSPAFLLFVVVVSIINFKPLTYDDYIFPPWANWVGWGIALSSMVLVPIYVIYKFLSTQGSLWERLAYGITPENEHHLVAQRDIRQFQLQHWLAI

CNc1nc(C#Cc2ccc(Cl)s2)nc2c1ncn2[C@@H]1O[C@H](C(=O)OC)[C@@H](O)[C@H]1O
Activity [1]: 269%
EC50 ([1]; read-out: EC50): 860 nM
Ki (Adenosine receptor A3 [2]): 11.5 nM
Activity [3]: inactive
Activity [4]: inactive
EC50 ([4]; read-out: EC50): > 10000 nM
Ki (Adenosine receptor A3 [5]): 34 nM
Ki [6]: 3240 nM
Ki [7]: > 10000 nM
Ki [8]: > 10000 nM
IC50 [9]: 396 nM
